The source made the active and inactive calls. The rule behind the calls is not given here. Starred links: 1 amine or outer side, 2 acyl side, 3 side chain; linkers in the order of their positions; H or OH if unused. Non-standard residues stand in square brackets, D forms with d. Residues, ends and D or L forms follow the SMILES beside them. *: point of attachment. Hydrocinnamoyl = O=C(CCc1ccccc1)*; hArg = N=C(N)NCCCC[C@H](N)C(=O)O; Cit = NC(=O)NCCC[C@H](N)C(=O)O; Orn = NCCC[C@H](N)C(=O)O; 2Abz = Nc1ccccc1C(=O)O; Cbz = O=C(OCc1ccccc1)*; PhAc = O=C(Cc1ccccc1)*; CO = O=C([*:1])[*:2]; NHBn = c1ccc(CN*)cc1; Bz = O=C(c1ccccc1)*
Legend:
Genome polyprotein = Genome polyprotein (West Nile virus, UniProt P06935); test: Inhibition of WNV recombinant NS2B-NS3 protease
[1] = target: Genome polyprotein (West Nile virus) (UniProt P06935); test: Inhibition of WNV recombinant NS2B-NS3 protease at 10 uM
Outline: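 Single-concentration screen at 10 µM inhibitor, scoring inhibition of recombinant WNV protease processing of the chromogenic tetrapeptide substrate Ac-LKKR-pNA.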

Vero = test: Cytotoxicity against african green monkey Vero cells upto 400 uM after 72 hrs by MTT assay; format: cell-based; conditions: chlorocebus sabaeus
Outline: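 MTT viability in Vero cells seeded at 4 × 10^4 per well and grown to about 90% confluence (~12 h). Fresh medium held compound at 5 nM–400 µM, with control medium ± DMSO. After 72 h, MTT was added for 3.5 h at 37 °C, then HCl/isopropanol for 4 h at RT. Absorbance was read at 550 nm; CC50 estimated; duplicates.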

Bos taurus = species on record: Bos taurus; test: Inhibition of bovine trypsin at 1 uM
West Nile virus [2] = test: Antiviral activity against WNV Kunjin infected african green monkey Vero cells assessed as reduction in plaque size measured at 48 hrs postinfection; format: functional, organism-based
Outline: (§1)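 Vero cells were seeded at 4 × 10^4 per well and grown to about 90% confluence, then washed with PBS and serum-free medium. Cells were coinfected with WNV Kunjin (moi 0.04) plus compound at 100 nM–200 µM for 2 h at 37 °C. Overlay was M199, 3% FBS, 1.2% carboxymethyl cellulose, 48 h. Plaques were immunostained with anti-NS1 antibody and read as infrared area; ten plaques averaged per well, duplicates, IC50 from dose-response.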

[3] = target: Plasminogen (Homo sapiens) (UniProt P00747); test: Inhibition of human plasmin at 1 uM
[4] = target: Coagulation factor X (Bos taurus) (UniProt P00743); test: Inhibition of bovine factor 10a at 1 uM
West Nile virus [5] = test: Antiviral activity against WNV Kunjin infected african green monkey Vero cells assessed as reduction in plaque size at 12.5 uM measured at 48 hrs postinfection; format: functional, organism-based; outline: as §1
[6] = target: Urokinase-type plasminogen activator (Homo sapiens) (UniProt P00749); test: Inhibition of human urokinase at 1 uM

Sequence of Genome polyprotein (P06935 1371-1501 limits assumed): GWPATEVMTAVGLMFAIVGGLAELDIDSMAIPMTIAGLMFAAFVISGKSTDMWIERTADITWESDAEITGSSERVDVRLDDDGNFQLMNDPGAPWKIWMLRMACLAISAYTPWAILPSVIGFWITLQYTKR
Sequence of Genome polyprotein (P06935 1502-2120 limits assumed): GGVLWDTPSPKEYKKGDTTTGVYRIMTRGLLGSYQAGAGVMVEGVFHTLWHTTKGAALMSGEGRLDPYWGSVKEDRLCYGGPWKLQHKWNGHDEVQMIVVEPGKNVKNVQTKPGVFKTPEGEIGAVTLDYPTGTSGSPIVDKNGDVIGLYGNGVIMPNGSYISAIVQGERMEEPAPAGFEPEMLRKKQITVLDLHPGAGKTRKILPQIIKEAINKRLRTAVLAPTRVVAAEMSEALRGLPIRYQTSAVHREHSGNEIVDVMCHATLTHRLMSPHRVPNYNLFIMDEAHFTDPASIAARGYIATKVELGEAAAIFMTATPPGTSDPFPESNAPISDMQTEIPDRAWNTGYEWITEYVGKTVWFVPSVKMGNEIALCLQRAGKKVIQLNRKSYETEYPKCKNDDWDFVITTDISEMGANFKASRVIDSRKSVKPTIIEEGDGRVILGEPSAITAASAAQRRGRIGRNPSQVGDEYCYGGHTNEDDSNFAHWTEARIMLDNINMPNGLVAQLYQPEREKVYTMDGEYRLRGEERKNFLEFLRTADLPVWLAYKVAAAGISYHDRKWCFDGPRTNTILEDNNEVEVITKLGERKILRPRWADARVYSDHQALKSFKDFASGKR
Sequence of Genome polyprotein (West Nile virus) (P06935 whole entry): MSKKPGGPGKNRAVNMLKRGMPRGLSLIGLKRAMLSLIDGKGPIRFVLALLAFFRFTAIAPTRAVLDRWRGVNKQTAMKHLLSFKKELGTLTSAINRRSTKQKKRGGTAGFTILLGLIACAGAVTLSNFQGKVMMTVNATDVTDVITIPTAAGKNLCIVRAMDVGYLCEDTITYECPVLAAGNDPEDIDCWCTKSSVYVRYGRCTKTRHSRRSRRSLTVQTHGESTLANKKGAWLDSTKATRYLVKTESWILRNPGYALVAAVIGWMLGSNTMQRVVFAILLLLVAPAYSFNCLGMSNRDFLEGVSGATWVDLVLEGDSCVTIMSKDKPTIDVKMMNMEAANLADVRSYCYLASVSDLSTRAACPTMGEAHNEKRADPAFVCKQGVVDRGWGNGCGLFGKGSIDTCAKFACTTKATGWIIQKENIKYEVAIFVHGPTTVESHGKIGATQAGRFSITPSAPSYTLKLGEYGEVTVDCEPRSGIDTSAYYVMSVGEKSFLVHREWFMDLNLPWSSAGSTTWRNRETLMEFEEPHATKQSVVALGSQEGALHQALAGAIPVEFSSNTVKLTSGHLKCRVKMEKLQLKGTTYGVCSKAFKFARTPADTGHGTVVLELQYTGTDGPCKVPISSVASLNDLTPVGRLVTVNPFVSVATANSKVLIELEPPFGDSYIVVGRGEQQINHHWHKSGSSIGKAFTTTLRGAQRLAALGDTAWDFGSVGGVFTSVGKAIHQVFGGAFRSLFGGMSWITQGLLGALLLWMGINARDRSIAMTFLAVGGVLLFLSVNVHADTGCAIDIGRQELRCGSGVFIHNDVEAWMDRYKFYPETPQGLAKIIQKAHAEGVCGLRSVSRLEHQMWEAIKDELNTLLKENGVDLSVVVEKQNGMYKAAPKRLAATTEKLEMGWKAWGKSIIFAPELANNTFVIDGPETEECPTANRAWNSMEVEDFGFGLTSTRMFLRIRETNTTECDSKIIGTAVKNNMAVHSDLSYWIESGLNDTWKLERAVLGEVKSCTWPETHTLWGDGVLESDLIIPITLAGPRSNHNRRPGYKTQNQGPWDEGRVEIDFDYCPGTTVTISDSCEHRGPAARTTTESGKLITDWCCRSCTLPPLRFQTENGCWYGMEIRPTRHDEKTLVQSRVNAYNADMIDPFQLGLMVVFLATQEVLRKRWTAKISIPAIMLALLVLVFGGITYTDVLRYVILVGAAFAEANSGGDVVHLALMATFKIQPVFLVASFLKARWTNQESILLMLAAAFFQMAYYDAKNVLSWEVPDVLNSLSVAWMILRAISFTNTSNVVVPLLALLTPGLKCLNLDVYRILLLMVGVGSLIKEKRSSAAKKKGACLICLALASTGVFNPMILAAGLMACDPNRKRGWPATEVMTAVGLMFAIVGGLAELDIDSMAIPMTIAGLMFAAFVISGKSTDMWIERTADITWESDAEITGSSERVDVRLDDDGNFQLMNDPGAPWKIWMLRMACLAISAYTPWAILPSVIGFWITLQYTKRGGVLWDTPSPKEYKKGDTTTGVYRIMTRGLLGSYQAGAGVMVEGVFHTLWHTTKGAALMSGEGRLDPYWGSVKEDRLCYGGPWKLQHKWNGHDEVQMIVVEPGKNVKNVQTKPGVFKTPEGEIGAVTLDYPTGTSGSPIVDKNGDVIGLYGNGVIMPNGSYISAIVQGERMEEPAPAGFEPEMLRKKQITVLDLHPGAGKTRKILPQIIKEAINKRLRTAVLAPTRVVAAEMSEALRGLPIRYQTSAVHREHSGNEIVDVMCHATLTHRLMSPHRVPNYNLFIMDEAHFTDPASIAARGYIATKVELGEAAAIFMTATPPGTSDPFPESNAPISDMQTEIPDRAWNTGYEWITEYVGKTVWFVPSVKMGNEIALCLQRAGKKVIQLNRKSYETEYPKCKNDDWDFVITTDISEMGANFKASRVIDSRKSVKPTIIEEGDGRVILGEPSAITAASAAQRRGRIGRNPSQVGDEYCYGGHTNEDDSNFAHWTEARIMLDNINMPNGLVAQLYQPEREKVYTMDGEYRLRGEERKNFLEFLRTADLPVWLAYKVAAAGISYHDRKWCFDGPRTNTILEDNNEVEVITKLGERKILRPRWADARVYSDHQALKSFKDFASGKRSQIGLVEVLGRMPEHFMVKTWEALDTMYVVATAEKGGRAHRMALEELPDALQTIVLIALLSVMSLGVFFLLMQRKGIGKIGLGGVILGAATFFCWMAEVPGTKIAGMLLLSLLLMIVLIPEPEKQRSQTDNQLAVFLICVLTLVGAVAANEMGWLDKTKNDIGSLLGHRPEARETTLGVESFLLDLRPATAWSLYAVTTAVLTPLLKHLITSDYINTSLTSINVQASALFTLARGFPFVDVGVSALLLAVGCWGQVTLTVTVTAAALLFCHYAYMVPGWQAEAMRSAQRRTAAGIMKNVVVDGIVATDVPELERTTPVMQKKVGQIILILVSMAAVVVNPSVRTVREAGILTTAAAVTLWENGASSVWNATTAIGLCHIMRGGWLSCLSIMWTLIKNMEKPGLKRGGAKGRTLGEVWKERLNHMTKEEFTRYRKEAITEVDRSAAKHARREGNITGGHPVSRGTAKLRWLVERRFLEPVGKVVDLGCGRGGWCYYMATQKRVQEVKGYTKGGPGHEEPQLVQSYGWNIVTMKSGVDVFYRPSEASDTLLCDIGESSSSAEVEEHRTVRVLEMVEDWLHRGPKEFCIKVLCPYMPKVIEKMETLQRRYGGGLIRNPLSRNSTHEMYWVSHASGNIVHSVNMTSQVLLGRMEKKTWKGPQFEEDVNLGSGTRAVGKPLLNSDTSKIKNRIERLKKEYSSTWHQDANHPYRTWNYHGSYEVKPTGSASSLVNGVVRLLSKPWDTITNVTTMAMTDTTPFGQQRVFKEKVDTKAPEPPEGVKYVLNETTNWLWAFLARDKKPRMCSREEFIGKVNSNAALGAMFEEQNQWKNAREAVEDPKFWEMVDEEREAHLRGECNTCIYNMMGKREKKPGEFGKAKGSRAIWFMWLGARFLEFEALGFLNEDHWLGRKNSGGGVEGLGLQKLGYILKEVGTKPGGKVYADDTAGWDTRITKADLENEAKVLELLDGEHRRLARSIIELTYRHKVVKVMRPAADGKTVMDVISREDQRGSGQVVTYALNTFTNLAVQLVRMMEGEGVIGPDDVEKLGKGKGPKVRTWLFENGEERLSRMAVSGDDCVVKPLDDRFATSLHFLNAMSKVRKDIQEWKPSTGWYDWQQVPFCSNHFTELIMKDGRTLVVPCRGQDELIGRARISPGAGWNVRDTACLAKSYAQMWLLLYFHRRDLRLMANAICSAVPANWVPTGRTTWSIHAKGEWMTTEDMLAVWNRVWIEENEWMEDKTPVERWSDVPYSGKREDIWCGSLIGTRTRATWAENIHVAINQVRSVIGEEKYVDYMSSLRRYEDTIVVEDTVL
Sequence of Plasminogen (Homo sapiens) (P00747 97-580 limits assumed): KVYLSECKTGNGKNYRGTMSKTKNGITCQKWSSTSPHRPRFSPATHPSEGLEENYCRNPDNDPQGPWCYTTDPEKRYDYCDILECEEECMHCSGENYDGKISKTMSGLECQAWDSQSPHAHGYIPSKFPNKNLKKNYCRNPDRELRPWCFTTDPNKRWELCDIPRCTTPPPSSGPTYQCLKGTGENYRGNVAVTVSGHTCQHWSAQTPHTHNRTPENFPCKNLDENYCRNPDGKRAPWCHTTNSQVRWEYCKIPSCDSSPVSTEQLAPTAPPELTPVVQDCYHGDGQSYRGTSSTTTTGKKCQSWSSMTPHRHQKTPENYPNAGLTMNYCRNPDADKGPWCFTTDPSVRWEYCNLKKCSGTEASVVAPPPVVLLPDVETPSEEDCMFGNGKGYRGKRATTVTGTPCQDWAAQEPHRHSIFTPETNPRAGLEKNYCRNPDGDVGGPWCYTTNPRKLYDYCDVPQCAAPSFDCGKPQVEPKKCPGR
Sequence of Plasminogen (Homo sapiens) (P00747 581-810 limits assumed): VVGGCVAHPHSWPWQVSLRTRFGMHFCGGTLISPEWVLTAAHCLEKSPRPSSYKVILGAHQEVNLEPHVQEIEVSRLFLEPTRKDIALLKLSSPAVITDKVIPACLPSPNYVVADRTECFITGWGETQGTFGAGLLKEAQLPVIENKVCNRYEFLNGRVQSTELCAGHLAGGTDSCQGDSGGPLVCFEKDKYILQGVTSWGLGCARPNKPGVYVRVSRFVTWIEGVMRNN

SMILES	IC50 (Genome polyprotein)	Ki (Genome polyprotein)	further results
NCCCC[C@H](NC(=O)[C@H](CCCN=C(N)N)NC(=O)Cc1ccccc1)C(=O)N[C@H](C=O)CCCN=C(N)N (PhAc-Arg-Lys-Arg-aldehyde)	154 nM	28 nM	–
NCCCC[C@H](NC(=O)Cc1ccccc1)C(=O)N[C@@H](CCCCN)C(=O)N[C@H](C=O)Cc1c[nH]c2ccccc12 (PhAc-Lys-Lys-Trp-aldehyde)	25700 nM	4600 nM	–
N=C(N)NCCC[C@@H](C=O)NC(=O)[C@H](CCCN)NC(=O)[C@H](CCCCN)NC(=O)Cc1ccccc1 (PhAc-Lys-[Orn]-Arg-aldehyde)	73 nM	13 nM	–
N=C(N)NCCC[C@@H](C=O)NC(=O)[C@H](CCCNC(N)=O)NC(=O)[C@H](CCCCN)NC(=O)Cc1ccccc1 (PhAc-Lys-[Cit]-Arg-aldehyde)	11600 nM	2070 nM	–
NCCCC[C@H](NC(=O)CCc1ccccc1)C(=O)N[C@@H](CCCCN)C(=O)N[C@H](C=O)CCCN=C(N)N (Hydrocinnamoyl-Lys-Lys-Arg-aldehyde)	454 nM	81 nM	–
COc1ccc2ccc([C@H](C)C(=O)N[C@@H](CCCCN)C(=O)N[C@@H](CCCCN)C(=O)N[C@H](C=O)CCCNC(=N)N)cc2c1	112 nM	20 nM	inhibition [1]: > 80%
COc1cccc(CC(=O)N[C@@H](CCCCN)C(=O)N[C@@H](CCCCN)C(=O)N[C@H](C=O)CCCNC(=N)N)c1	–	–	inhibition [1]: > 80%
NCCCC[C@H](NC(=O)c1ccc2ccccc2c1)C(=O)N[C@@H](CCCCN)C(=O)N[C@H](C=O)CCCN=C(N)N	231 nM	41 nM	–
N=C(N)NCCC[C@@H](C=O)NC(=O)[C@H](CCCCN)NC(=O)[C@H](CCCCN)NC(=O)c1ccc2ccccc2c1	–	–	inhibition [1]: > 80%
N=C(N)NCCC[C@@H](C=O)NC(=O)[C@H](CCCCN)NC(=O)[C@H](CCCCN)NC(=O)c1ccccc1N (H-[2Abz]KKR-aldehyde)	891 nM	160 nM	–
N=C(N)NCCC[C@@H](C=O)NC(=O)[C@H](CCCCN)NC(=O)[C@H](CCCCN)NC(=O)COc1ccccc1	107 nM	19 nM	–
NCCCC[C@H](NC(=O)Cc1ccccc1)C(=O)N[C@@H](CCCCN)C(=O)N[C@H](C=O)CCCN=C(N)N (PhAc-Lys-Lys-Arg-aldehyde)	51 nM	9 nM	Activity (Vero): Non-toxic
COc1cccc(CC(=O)N[C@@H](CCCCN)C(=O)N[C@@H](CCCCN)C(=O)N[C@H](C=O)CCCN=C(N)N)c1	60 nM	11 nM	–
N=C(N)NCCCC[C@H](NC(=O)[C@H](CCCCN)NC(=O)Cc1ccccc1)C(=O)N[C@H](C=O)CCCNC(=N)N (PhAc-Lys-[hArg]-Arg-aldehyde)	297 nM	53 nM	–
N=C(N)NCCC[C@@H](C=O)NC(=O)[C@H](CCCCN)NC(=O)[C@H](CCCCN)NC(=O)NCc1ccccc1 ({NHBn-CO}-Lys-Lys-Arg-aldehyde)	146 nM	26 nM	inhibition [1]: > 80%
N=C(N)NCCCC[C@H](NC(=O)Cc1ccccc1)C(=O)N[C@@H](CCCCN)C(=O)N[C@H](C=O)CCCNC(=N)N (PhAc-[hArg]-Lys-Arg-aldehyde)	254 nM	44 nM	–
NCCCC[C@H](NC(=O)c1ccccc1)C(=O)N[C@@H](CCCCN)C(=O)N[C@H](C=O)CCCN=C(N)N (Bz-Lys-Lys-Arg-aldehyde)	271 nM	49 nM	–
N=C(N)NCCC[C@@H](C=O)NC(=O)[C@H](CCCCN)NC(=O)[C@H](CCCN)NC(=O)Cc1ccccc1 (PhAc-[Orn]-Lys-Arg-aldehyde)	255 nM	46 nM	–
N=C(N)NCCC[C@@H](C=O)NC(=O)[C@H](CCCCN)NC(=O)[C@H](CCCNC(N)=O)NC(=O)Cc1ccccc1 (PhAc-[Cit]-Lys-Arg-aldehyde)	619 nM	111 nM	–
N=C(N)NCCC[C@@H](C=O)NC(=O)[C@H](CCCCN)NC(=O)[C@H](CCCCN)NC(=O)Cc1ccc(-c2ccccc2)cc1	32 nM	6 nM	inhibition [1]: > 80%
NCCCC[C@H](NC(=O)OCc1ccccc1)C(=O)N[C@@H](CCCCN)C(=O)N[C@H](C=O)CCCN=C(N)N (Cbz-Lys-Lys-Arg-aldehyde)	222 nM	40 nM	–
N=C(N)NCCC[C@@H](C=O)NC(=O)[C@H](CCCNC(=N)N)NC(=O)[C@H](CCCCN)NC(=O)Cc1ccccc1 (PhAc-Lys-Arg-Arg-aldehyde)	325 nM	58 nM	–
N=C(N)NCCC[C@@H](C=O)NC(=O)[C@H](CCCCN)NC(=O)[C@H](CCCCN)NC(=O)/C=C/c1ccccc1	580 nM	104 nM	inhibition [1]: > 80%
N=C(N)NCCC[C@@H](C=O)NC(=O)[C@H](CCCCN)NC(=O)[C@H](CCCCN)NC(=O)Cc1ccccc1 (PhAc-Lys-Lys-Arg-aldehyde)	–	–	inhibition (Bos taurus): 25%; IC50 (West Nile virus [2]): 1600 nM; inhibition [1]: > 80%; inhibition [3]: 12%; inhibition [4]: 0%; Activity (West Nile virus [5]): Active; inhibition [6]: 0%
